Laboratory results as given in article PMC12663558 (Scientific Reports, 2025).

Assays:
DNA = settings: traditional intercalators, typical range; cited from earlier work
Lipophilicity = assay type: physicochemical; settings: 2-octanol/water
In short: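 Shake-flask partition used 2-octanol and doubly distilled water 1:1 v/v (10 mL total) with 0.001 g test compound. The mixture was shaken overnight, left to equilibrate 1 h, and the phases separated. Compound in each phase was quantified by UV-Vis. log P was taken from the octanol/water concentration ratio.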

[1] = molecular target: bovine serum albumin (BSA) (Bos taurus, UniProt P02769); assay: UV-Vis titration with BSA; assay type: binding; settings: for standard Gibbs free energy change ΔG° of BSA binding: 298 K, ΔG° = -RTlnKapp
In short: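 BSA stock was 3 mg/mL in Tris-HCl pH 7.2, made at 4 °C and quantified by ε280 = 44,300 M−1cm−1; 500 µL of stock was diluted with 1.00 mL buffer. Test compound (10−4 M stock in water) was added stepwise up to 6.83–10.18 µM, with 2 min equilibration at 298 K per step and readings at 280 nm. Kapp = intercept/slope of 1/(A−A0) versus 1/[Ligand]. ΔG° = −RTlnKapp (R 1.987 cal mol−1 K−1, T 298 K).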

CT-DNA (calf thymus DNA) = assay: UV-Vis titration with CT-DNA; assay type: binding; settings: 298 K; for apparent binding constant Kapp with CT-DNA: UV-Vis titration, Tris-HCl pH 7.2; for standard Gibbs free energy change ΔG° of CT-DNA binding: ΔG° = -RTlnKapp
In short: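 CT-DNA stock was 1.5 mg/mL in Tris-HCl pH 7.2, made at 4 °C, with A260/A280 of 1.8–1.9; it was quantified by ε260 = 6600 M−1cm−1. 50 µL of stock was added to 1.45 mL buffer. Test compound (10−4 M stock in water) was added stepwise up to 9.09–13.29 µM, with 2 min at 298 K per step and absorbance read at 260 nm. Kapp = intercept/slope of the 1/(A−A0) versus 1/[Ligand] plot. ΔG° = −RTlnKapp at 298 K.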

[2] = DPPH free radical scavenging assay; assay type: biochemical; settings: standard control, compared with 3a-c
In short: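 DPPH stock was 0.1 mM in ethanol. Test compound solutions at 10, 25, 50, 100, 250, 500 and 1000 µg/mL (concentrations before mixing) were each mixed 1:1 v/v with the DPPH solution. Mixtures were vortexed 10 s and kept in the dark at room temperature for 30 min, then absorbance was read at 517 nm. Ascorbic acid was the reference antioxidant. Scavenging was calculated from absorbance by equation.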

Sequence of bovine serum albumin (BSA) (P02769 25-607): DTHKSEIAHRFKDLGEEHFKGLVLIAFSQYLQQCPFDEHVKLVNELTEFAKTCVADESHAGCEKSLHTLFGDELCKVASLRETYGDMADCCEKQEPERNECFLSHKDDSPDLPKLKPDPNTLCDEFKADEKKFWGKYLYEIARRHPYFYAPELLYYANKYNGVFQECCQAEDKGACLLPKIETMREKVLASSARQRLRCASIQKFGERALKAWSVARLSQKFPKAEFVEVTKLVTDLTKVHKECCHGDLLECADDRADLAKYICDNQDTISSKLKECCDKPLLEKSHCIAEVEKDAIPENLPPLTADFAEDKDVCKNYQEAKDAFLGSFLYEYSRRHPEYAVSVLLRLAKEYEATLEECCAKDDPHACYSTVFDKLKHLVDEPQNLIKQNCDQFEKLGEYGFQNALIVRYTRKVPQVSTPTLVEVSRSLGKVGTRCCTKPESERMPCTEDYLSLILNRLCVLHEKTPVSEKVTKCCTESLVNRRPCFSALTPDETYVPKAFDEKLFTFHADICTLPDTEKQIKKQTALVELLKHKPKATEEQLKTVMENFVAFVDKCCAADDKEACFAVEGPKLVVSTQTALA

| Molecule | binding constant Kb with DNA (DNA) | logP (Lipophilicity) | Kd [1] [µM] | standard Gibbs free energy change ΔG° of BSA binding [1] [kcal/mol] | apparent binding constant Kapp with CT-DNA (CT-DNA (calf thymus DNA)) | standard Gibbs free energy change ΔG° of CT-DNA binding (CT-DNA (calf thymus DNA)) [kcal/mol] | DPPH free radical scavenging activity (in words) [2] |
| --- | --- | --- | --- | --- | --- | --- | --- |
| CC[n+]1c(-c2ccccc2)c2cc(N)ccc2c2ccc(N)cc21 [ethidium bromide] | 10^6 to 10^7 M^− 1 |  |  |  |  |  |  |
| [Ru(phen)DPPZ] | 10^6 to 10^7 M^− 1 |  |  |  |  |  |  |
| O=C1Nc2ccccc2/C1=N/N=C/c1cccc([N+](=O)[O-])c1 [3a, (Z)−3-(((E)−3-nitrobenzylidene)hydrazineylidene)indolin-2-one] |  | 1.29 | 151 | -5.21 | 1.01 × 10^4 M^− 1 | -5.46 |  |
| COc1ccccc1/C=N/N=C1\C(=O)Nc2ccccc21 [3b, (Z)−3-(((E)−2-methoxybenzylidene)hydrazineylidene)indolin-2-one] |  | 2.3 | 136 | -5.27 | 1.17 × 10^4 M^− 1 | -5.55 |  |
| O=C1O[C@H]([C@@H](O)CO)C(O)=C1O [ascorbic acid, Ascorbic acid] |  |  |  |  |  |  | highest scavenging activity |
